Two compounds from ChEMBL document CHEMBL3091364, “Benzyloxybenzylammonium chlorides: Simple amine salts that display anticonvulsant activity” (Bioorg Med Chem, 2013) can be followed below.

Structures are written as SMILES. The source made the active and inactive calls. The calls are words filed in the database; no cut-off is given here.

In assay [1] the test system is Mus musculus. As to the kind of experiment: Anticonvulsant activity in albino CF-1 mouse assessed as protection against maximal electroshock-induced seizures at 100 mg/kg, ip. On the set-up: dose 100 mg/kg. The class given is functional, organism-based. Summed up:
(§1)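 Screened under the NINDS ASP in male albino Carworth Farms No. 1 mice (ip) or male albino Sprague-Dawley rats (ip or po), using MES, 6 Hz (32 mA) and subcutaneous pentylenetetrazol seizure tests. Initial qualitative tests used preset doses (e.g., 30, 50, 100 mg/kg). ED50 values with 95% confidence intervals came from dose–response data collected at the time of peak effect.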

Assay [2] has as its system Mus musculus. Description: Anticonvulsant activity in ip dosed albino CF-1 mouse assessed as protection against 6 Hz psychomotor seizure measured at 0.5 hrs. The note with it: albino CF-1, ip. The class given is functional. Summed up:
as §1

Take `Fc1cccc(COc2ccccc2)c1`: the outcome in assay [1] was inactive.

Broadly, the ED50 is the dose that gives a 50% effect, or the effect in half of the subjects. For the compound `COC[C@@H](NC(C)=O)C(=O)NCc1ccccc1` [LACOSAMIDE], the ED50 in assay [2] is 10 mg/kg.
